Test results: ChEMBL document CHEMBL1126879, “A new series of imidazolones: highly specific and potent nonpeptide AT1 angiotensin II receptor antagonists” (J Med Chem, 1993)

What was measured:
[1] = molecular target: T1, Type-1 angiotensin II receptor B (Rattus norvegicus, UniProt P29089); experiment: Binding affinity for Angiotensin II receptor, type 1 measured by ability to displace [125I]- A II from its specific binding site in rat liver membrane; format: cell membranes
T1 sequence (P29089 whole entry): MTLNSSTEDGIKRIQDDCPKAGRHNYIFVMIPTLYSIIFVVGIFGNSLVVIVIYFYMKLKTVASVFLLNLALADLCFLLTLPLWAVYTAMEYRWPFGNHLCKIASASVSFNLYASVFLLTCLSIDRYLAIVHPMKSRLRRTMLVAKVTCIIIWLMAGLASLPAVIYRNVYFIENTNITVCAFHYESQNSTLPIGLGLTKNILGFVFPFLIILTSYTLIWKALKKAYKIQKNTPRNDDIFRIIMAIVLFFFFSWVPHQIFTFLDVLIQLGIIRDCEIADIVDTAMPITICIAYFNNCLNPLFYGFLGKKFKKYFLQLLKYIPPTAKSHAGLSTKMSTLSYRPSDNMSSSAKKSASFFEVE
Outline: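 Purified plasma membranes from male Sprague-Dawley rat liver, isolated on a sucrose gradient, 20–30 μg protein per assay. Filtered, then gamma counted. Nonspecific binding with 1 μM unlabeled AII. Triplicates; IC50 and Hill coefficient from Hill plots.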

Oryctolagus cuniculus = species: Oryctolagus cuniculus; experiment: Antagonistic activity through inhibition of A II induced contractions on rabbit aortic strips; format: functional; conditions: Aorta

| SMILES | IC50 [1] | IC50 (Oryctolagus cuniculus) |
| --- | --- | --- |
| CCCCC1=NC2(CCCC2)C(=O)N1Cc1ccc(-c2ccccc2C(=O)OC)cc1 | 1800 nM | > 10000 nM |
| CCCCC1=NC2(CCCC2)C(=S)N1Cc1ccc(-c2ccccc2C(=O)O)cc1 | 80 nM | 52 nM |
| O=C(O)c1ccccc1-c1ccc(CN2C(=O)C3(CCCC3)N=C2Cc2ccccc2)cc1 | 2500 nM | 3900 nM |
| CCCCC1=NC2(CCCCCCCCCC2)C(=O)N1Cc1ccc(-c2ccccc2C(=O)O)cc1 | 350 nM | 350 nM |
| CCCCc1nc(Cl)c(CO)n1Cc1ccc(-c2ccccc2-c2nnn[nH]2)cc1 [LOSARTAN] | – | 25 nM |
| CCCCC1=NC2(CCN(Cc3ccccc3)CC2)C(=O)N1Cc1ccc(-c2ccccc2C(=O)O)cc1 | 110 nM | 420 nM |
| CCCCC1=NC2(CCCC2)C(=O)N1Cc1ccc(-c2ccccc2C#N)cc1 | 440 nM | > 10000 nM |
| CCCCC1=NC(c2ccccc2)(c2ccccc2)C(=O)N1Cc1ccc(-c2ccccc2C(=O)O)cc1 | 3000 nM | 5400 nM |
| CCCCC1=NC2(CCN(C(=O)C(N)CC(=O)O)CC2)C(=O)N1Cc1ccc(-c2ccccc2C(=O)O)cc1 (stereo not given) | 800 nM | – |

Continued by falling IC50 [1], values first:

| IC50 [1] | IC50 (Oryctolagus cuniculus) | SMILES |
| --- | --- | --- |
| 62 nM | 23 nM | CCCCC1=NC2(C(=O)N1Cc1ccc(-c3ccccc3C(=O)O)cc1)C1CC3CC(C1)CC2C3 (stereo not given) |
| 60 nM | 240 nM | CCCCC1=NC2(Cc3ccccc3C2)C(=O)N1Cc1ccc(-c2ccccc2C(=O)O)cc1 |
| 47 nM | 200 nM | CCCCC1=NC2(CCOCC2)C(=O)N1Cc1ccc(-c2ccccc2C(=O)O)cc1 |
| 38 nM | 42 nM | CCCCC1=NC2(CCC2)C(=O)N1Cc1ccc(-c2ccccc2C(=O)O)cc1 |
| 18 nM | 130 nM | CCCCC1=NC2(CCN(C(C)=O)CC2)C(=O)N1Cc1ccc(-c2ccccc2C(=O)O)cc1 |
| 2.4 nM | 2.3 nM | CNCC(=O)N[C@@H](CCCNC(=N)N)C(=O)N[C@H](C(=O)N[C@@H](Cc1ccc(O)cc1)C(=O)N[C@H](C(=O)N[C@@H](Cc1cnc[nH]1)C(=O)N1CCC[C@H]1C(=O)N[C@@H](C)C(=O)O)C(C)C)C(C)C [SARALASIN] |
| 1.3 nM | 4 nM | CCCCC1=NC2(CCCC2)C(=O)N1Cc1ccc(-c2ccccc2-c2nnn[nH]2)cc1 [IRBESARTAN] |
